# ChEMBL document CHEMBL2046298, “Lead optimization of purine based orally bioavailable Mps1 (TTK) inhibitors” (Bioorg Med Chem Lett, 2012)
# What was measured:
# [1] = Apparent permeability of the compound by PAMPA; format: ADME
# [2] = Oral bioavailability in CD-1 mouse at 10 mg/kg; format: ADME, organism-based; conditions: in vivo
# Procedure, shortened: (§1)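 CD-1 mice given 10 mg/kg orally in a DMA/PEG 400 solution formulation; matched IV arm at 2.5 mg/kg in DMA/PEG 400 for %F.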
# [3] = Plasma concentration in CD-1 mouse at 10 mg/kg, po measured at 8 hrs; format: ADME, organism-based; set-up: dose 10 mg/kg, route oral
# Procedure, shortened: (§2)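 Abbreviated PK screen: CD-1 mice dosed orally at 10 mg/kg in DMA/PEG 400 solution; plasma levels determined at 4 and 8 h post-dose.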
# [4] = AUC in CD-1 mouse at 10 mg/kg, po; format: ADME, organism-based; set-up: dose 10 mg/kg, route oral; conditions: plasma; procedure, shortened: as §1
# [5] = Cmax in CD-1 mouse at 10 mg/kg, po; format: ADME, organism-based; set-up: dose 10 mg/kg, route oral; conditions: in vivo; procedure, shortened: as §1
# [6] = Plasma concentration in CD-1 mouse at 10 mg/kg, po measured at 4 hrs; format: ADME, organism-based; set-up: dose 10 mg/kg, route oral; procedure, shortened: as §2
Structure (SMILES),Papp [1],bioavailability [2] [%],concentration at 8 h [3] [ng/mL],AUC [4] [ng·h/mL],Cmax [5] [nM],concentration at 4 h [6] [ng/mL]
COc1cc(N2CCN(C(=O)N3CCC(O)C3)CC2)ccc1Nc1nc(NC2CCCCC2)c2nc[nH]c2n1 (stereo not drawn),impermeable,–,–,–,–,–
COc1cc(N2CCC(CC(=O)N3CCOCC3)CC2)ccc1Nc1nc(NC2CCCCC2)c2nc[nH]c2n1,–,23.1,20.9,1650,1400,97
Cc1cc(N2CCOCC2)ccc1Nc1nc(NC2CCCCC2)c2nc[nH]c2n1,–,20,–,–,–,–
COc1cc(N2CCC(CC(=O)N3CCN(C)CC3)CC2)ccc1Nc1nc(NC2CCCCC2)c2[nH]cnc2n1,–,6.9,39.9,547,300,180
COc1cc(N2CCN(C(=O)N3CCN(C)CC3)CC2)ccc1Nc1nc(NC2CCCCC2)c2[nH]cnc2n1,impermeable,–,–,–,–,–
COc1cc(N2CCN(Cc3ccccn3)CC2)ccc1Nc1nc(NC2CCCCC2)c2nc[nH]c2n1,–,–,2.9,–,–,66.3
COc1cc(N2CCC(CC(=O)N3CCCC3)CC2)ccc1Nc1nc(NC2CCCCC2)c2nc[nH]c2n1,–,36,69.2,1770,1800,138
COc1cc(N2CCC(CC(=O)N3CCC(N(C)C)C3)CC2)ccc1Nc1nc(NC2CCCCC2)c2nc[nH]c2n1 (stereo not drawn),impermeable,–,–,–,–,–
COc1cc(N2CCC(CN3CCOCC3)CC2)ccc1Nc1nc(NC2CCCCC2)c2nc[nH]c2n1,–,> 83,187,10700,2600,435
COc1cc(N2CCC(C(=O)N3CCOCC3)CC2)ccc1Nc1nc(NC2CCCCC2)c2nc[nH]c2n1,–,–,1.68,–,–,16.7
COc1cc(N2CCC(N3CCOCC3)CC2)ccc1Nc1nc(NC2CCCCC2)c2nc[nH]c2n1,–,31,44.2,1710,2600,105
COc1cc(N2CCN(S(=O)(=O)CCCN3CCOCC3)CC2)ccc1Nc1nc(NC2CCCCC2)c2nc[nH]c2n1,–,17.9,17.5,1730,1000,156
